Measurements pooled from the literature.
Compare with care: the assays were run in different laboratories.
Cell line: MDA-MB-231
Read-out: cell growth or viability

SMILES | assay | setting | quantity | value
COc1ccc(CNC[C@](O)(COCc2ccc(OC)cc2)[C@@H]2CC[C@@H](C)C[C@H]2OCc2ccc(OC)cc2)cc1 | MTT | 30 µM, 72 h | inhibition | 98.8%
CCc1c(C)c2ccc(OCc3nnc(S)n3N)c(C)c2oc1=O | MTT | 500 µg/mL | viability | 2.85%
O=C(CCc1ccccc1)Nc1cc(-c2ccnc(N3CCC(O)CC3)c2)ccn1 | MTT | 5 µM | inhibition | 78.9%
C[C@@H]1CC[C@@H]([C@@](O)(CNCc2ccccc2)COCc2ccccc2)[C@H](OCc2ccccc2)C1 | MTT | 30 µM, 72 h | inhibition | 97%
O=C(O)c1cccnc1Nc1cccc(C(F)(F)F)c1 | SRB | 48 h | GI50 | > 30 µM
COc1ccccc1CNC[C@@](C)(O)[C@@H]1CC[C@@H](C)C[C@H]1OCc1ccccc1 | MTT | 30 µM, 72 h | inhibition | 87.6%
Cc1cccc(/C=C/C(=O)Nc2cc(-c3ccnc(N4CCOCC4)c3)ccn2)c1 | MTT | 5 µM | inhibition | 79.3%
COc1ccc(COC[C@@](O)(CNCc2ccc(F)cc2)[C@@H]2CC[C@@H](C)C[C@H]2OCc2ccc(OC)cc2)cc1 | MTT | 30 µM, 72 h | inhibition | 99.2%
C=CC(=O)c1cccnc1Nc1cc(C(F)(F)F)ccc1OCc1ccccc1 | SRB | 48 h | GI50 | 18.3 µM
CCNC(=S)NNC(=O)COc1ccc2c(C)c(CC)c(=O)oc2c1C | MTT | 500 µg/mL | viability | 9.96%
O=C(NO)c1ccc(CNc2ccc(NC3=C(Cl)C(=O)c4cccnc4C3=O)cc2)cc1-c1ccccc1 | MTT | 48 h | IC50 | 2500 nM
C=CCOc1ccc2c(C)c(CC)c(=O)oc2c1C | MTT | 31.25 µg/mL | viability | 99.7%
O=C(C=Cc1ccc(F)cc1)Nc1cc(-c2ccnc(N3CCC(O)CC3)c2)ccn1 | MTT | 5 µM | inhibition | 72.3%
Nc1ccccc1NC(=O)c1ccc(CNC(=O)OCc2cccnc2)cc1 | MTT | 48 h | IC50 | 2930 nM
Cc1cccc(/C=C/C(=O)Nc2cccc(-c3ccnc(N4CCOCC4)c3)c2)c1 | MTT | 5 µM | inhibition | 32.2%
COc1cc2c3c(n(CCCNC(C)C)c(=O)c2cc1OC)-c1nc2c(cc1C3=O)OCO2 | MTS | 72 h | IC50 | 644 nM
Cc1cccc(/C=C/C(=O)Nc2cccc(-c3ccnc(N4CCC(CO)CC4)c3)c2)c1 | MTT | 5 µM | inhibition | 76.4%

SMILES | assay | setting | quantity | value
COc1cc2c3c(n(CCCNCCO)c(=O)c2cc1OC)-c1nc2c(cc1C3=O)OCO2 | MTS | 72 h | IC50 | 806 nM
CCc1c(C)c2ccc(OCC(=O)NN=Cc3ccc([N+](=O)[O-])cc3)cc2oc1=O | MTT | 250 µg/mL | viability | 17.3%
O=C(C=Cc1ccccc1)Nc1cc(-c2ccnc(N3CCOCC3)c2)ccn1 | MTT | 72 h | IC50 | 72.9 nM
O=[N+]([O-])c1ccc2c(c1)S(=O)(=O)C=C2 | ATP luminescence | 72 h | IC50 | 1300 nM
O=C(C=Cc1cccc(F)c1)Nc1cc(-c2ccnc(N3CCC(O)CC3)c2)ccn1 | MTT | 5 µM | inhibition | 78.3%
C[C@@H]1CC[C@@H]([C@](C)(O)CNCc2cccc(F)c2)[C@H](OCc2ccccc2)C1 | MTT | 10 µM, 72 h | inhibition | 41.5%
COc1cc([C@@H]2c3cc4c(cc3[C@@H](O[C@@H]3O[C@@H]5CO[C@@H](C)O[C@H]5[C@H](O)[C@H]3O)[C@H]3COC(=O)[C@H]23)OCO4)cc(OC)c1O | MTT | 48 h | IC50 | 43200 nM
C[C@@H]1CC[C@@H]([C@@](O)(CNCc2cccc3ccccc23)COCc2ccccc2)[C@H](OCc2ccccc2)C1 | MTT | 10 µM, 72 h | inhibition | 83%
C=CC(=O)c1cccnc1Nc1cccc(C(F)(F)F)c1 | SRB | 48 h | GI50 | 14.6 µM
C[C@@H]1CC[C@@H]([C@](O)(CNCc2ccc(F)cc2)COCc2ccc(F)cc2)[C@H](OCc2ccc(F)cc2)C1 | MTT | 30 µM, 72 h | inhibition | 95%
CCc1c(C)c2ccc(OCC=Cc3ccccc3)c(C)c2oc1=O | MTT | 125 µg/mL | viability | 87.1%
Cc1cccc(/C=C/C(=O)Nc2cccc(-c3ccnc(N4CCC(O)CC4)c3)c2)c1 | MTT | 5 µM | inhibition | 63.5%
CCOc1ccc2c(C)c(CC)c(=O)oc2c1C | MTT | 1000 µg/mL | viability | 2.44%
Cn1cc(-n2cnc3c(NCc4nc5cc(Cl)c(Cl)cc5[nH]4)nc(N4CCOCC4)nc32)cn1 |  | 5 days | EC50 | 32.4 nM
COc1ccc(CNC[C@@](C)(O)[C@@H]2CC[C@@H](C)C[C@H]2OCc2ccccc2)cc1 | MTT | 10 µM, 72 h | inhibition | 45.7%
CC(=NNC(=O)COc1ccc2c(C)c(Cc3ccccc3)c(=O)oc2c1C)c1ccc(Br)cc1 | MTT | 250 µg/mL | viability | 22.8%
